Where a SMILES comes first, the peptide text is derived from it. [ ]: non-standard residue; d: D form. The star is where a group is joined. Phe(4-guanidino) = N=C(N)Nc1ccc(C[C@H](N)C(=O)O)cc1; Phe(4-NH2) = Nc1ccc(C[C@H](N)C(=O)O)cc1; Tryptamide = c1ccc2c(CCN*)c[nH]c2c1; βAla = NCCC(=O)O
Tests used:
[1] = target: T1, Proprotein convertase subtilisin/kexin type 6 (Homo sapiens, UniProt P29122); experiment: Inhibition of recombinant human PACE4 expressed in S2 insect cells using pyroGlu-Arg-Thr-Lys-Arg-AMC peptide as substrate after 1 hr by spectrofluorometry
T1 sequence (P29122 whole entry): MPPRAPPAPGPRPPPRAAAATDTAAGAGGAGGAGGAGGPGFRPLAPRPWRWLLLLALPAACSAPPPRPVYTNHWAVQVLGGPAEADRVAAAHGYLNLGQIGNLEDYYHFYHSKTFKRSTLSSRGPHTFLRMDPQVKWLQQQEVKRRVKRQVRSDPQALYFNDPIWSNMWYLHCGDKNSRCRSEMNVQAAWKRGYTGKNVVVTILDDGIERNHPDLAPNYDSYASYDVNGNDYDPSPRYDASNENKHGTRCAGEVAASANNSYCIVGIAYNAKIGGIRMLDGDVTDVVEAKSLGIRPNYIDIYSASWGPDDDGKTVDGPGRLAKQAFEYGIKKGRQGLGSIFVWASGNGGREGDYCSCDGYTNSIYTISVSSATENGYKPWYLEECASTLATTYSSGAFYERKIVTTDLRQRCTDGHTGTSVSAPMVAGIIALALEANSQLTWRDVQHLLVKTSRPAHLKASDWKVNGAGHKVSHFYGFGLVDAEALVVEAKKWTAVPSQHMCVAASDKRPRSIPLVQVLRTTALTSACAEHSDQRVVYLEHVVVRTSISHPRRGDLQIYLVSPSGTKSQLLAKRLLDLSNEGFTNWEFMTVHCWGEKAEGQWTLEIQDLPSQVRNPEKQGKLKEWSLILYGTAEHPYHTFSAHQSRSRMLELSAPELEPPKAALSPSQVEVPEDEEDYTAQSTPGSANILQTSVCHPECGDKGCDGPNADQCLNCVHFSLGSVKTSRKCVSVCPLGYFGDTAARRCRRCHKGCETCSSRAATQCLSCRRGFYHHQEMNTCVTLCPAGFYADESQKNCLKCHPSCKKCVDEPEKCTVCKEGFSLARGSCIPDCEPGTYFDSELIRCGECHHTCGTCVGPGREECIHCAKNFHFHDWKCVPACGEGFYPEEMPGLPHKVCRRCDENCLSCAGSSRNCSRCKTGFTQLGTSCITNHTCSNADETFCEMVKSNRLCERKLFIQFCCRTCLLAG
Outline: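 Human recombinant PACE4 made in S2 insect cells and purified. Assay buffer 20 mM Bis-Tris pH 6.5, 1 mM CaCl2, 1.8 g/L BSA. Substrate 100 µM per well, inhibitors 0–10 µM, 2 units enzyme. Fluorescence (ex 370/em 460 nm) followed in real time for 1 h. Ki from IC50 by Cheng–Prusoff; duplicate or triplicate.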

DU-145 [2] = experiment: Antiproliferative activity against human DU145 cells after 72 hrs by MTT assay; type: functional, cell-based; settings: DU-145, 72 h
Outline: (§1)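 MTT assay run 72 h. Seeding was ~1500 cells/well for DU145 and ~2500 cells/well for LNCaP, in RPMI 1640 with 5% FBS (DU145) or 10% FBS (LNCaP). Medium was changed after 24 h, then inhibitor added at 1–300 µM or 1–150 µM. MTT was added at 1 g/L final for 4 h and formazan dissolved in 2-propanol/HCl. Readings were relative to vehicle (water, 0.1% DMSO). IC50 was from at least two independent experiments.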

LNCaP [3] = experiment: Antiproliferative activity against human LNCAP cells after 72 hrs by MTT assay; type: functional, cell-based; outline: as §1
Homo sapiens = species on record: Homo sapiens; experiment: Selectivity ratio of Ki for recombinant human furin to Ki for recombinant human PACE4
Outline: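 Ki values came from human recombinant enzymes expressed in S2 insect cells. Furin was assayed in 100 mM HEPES pH 7.5, 1 mM CaCl2, 1 mM β-mercaptoethanol and 1.8 g/L BSA. PACE4 was assayed in 20 mM Bis-Tris pH 6.5, 1 mM CaCl2 and 1.8 g/L BSA. Substrate was pERTKR-AMC at 100 µM, with inhibitor at 0–10 µM. Fluorescence (ex 370/em 460 nm) was read for 1 h, and Ki derived by Cheng-Prusoff.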

Furin = Furin (Homo sapiens, UniProt P09958); experiment: Inhibition of recombinant human furin expressed in S2 insect cells using pyroGlu-Arg-Thr-Lys-Arg-AMC peptide as substrate after 1 hr by spectrofluorometry
Outline: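 Furin was human recombinant from S2 insect cells, purified. Buffer 100 mM HEPES pH 7.5, 1 mM CaCl2, 1 mM β-mercaptoethanol, 1.8 g/L BSA. Substrate 100 µM per well, inhibitors 0–10 µM, 2 units enzyme. Real-time fluorescence (ex 370/em 460 nm) over 1 h. Ki by Cheng–Prusoff; duplicate or triplicate.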

[4] = Drug uptake in human DU145 cells at 1 uM after 1 hr using FITC labelled compound by flow cytometric analysis relative to FITC-[betaAla]-LLLLRVKR-NH2 peptide; type: ADME, cell-based; settings: du-145, 1 h
Outline: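 DU145 cells were plated at 200000 per dish and grown 48 h at 37 °C. They were exposed to 1 µM N-terminally FITC-labelled peptide for 1 h at 37 °C, then trypsinized, washed and resuspended in PBS. PI at 10 µg/mL was added to gate out dead cells. Parallel tubes were quenched with 0.04% trypan blue to remove membrane-bound signal. Flow cytometry counted at least 10000 events.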

DU-145 [5] = experiment: Antiproliferative activity against human DU145 cells up to 300 uM after 72 hrs by MTT assay relative to control; type: functional; outline: as §1
LNCaP [6] = experiment: Antiproliferative activity against human LNCAP cells up to 300 uM after 72 hrs by MTT assay relative to control; type: functional; outline: as §1
DU-145 [7] = experiment: Cytotoxicity against human DU145 cells assessed as effect on live cells up to 100 uM after 1.5 hrs by propidium iodide-staining based FACS analysis; type: cell-based; settings: du-145, 1.5 h
Outline: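 DU145 cells (200 000 per well) exposed to peptides in serum-free medium for 1.5 h at 1, 10, 50 and 100 µM, or 1, 10, 15, 20, 30, 50, 100 µM for the dose-response set. Cells trypsinized, washed, resuspended in PBS, PI added (final 10 µg/mL), fluorescence read by flow cytometry; IC50(PI) from the dose-response curve; at least two independent experiments.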

Chain of Furin (P09958 whole entry): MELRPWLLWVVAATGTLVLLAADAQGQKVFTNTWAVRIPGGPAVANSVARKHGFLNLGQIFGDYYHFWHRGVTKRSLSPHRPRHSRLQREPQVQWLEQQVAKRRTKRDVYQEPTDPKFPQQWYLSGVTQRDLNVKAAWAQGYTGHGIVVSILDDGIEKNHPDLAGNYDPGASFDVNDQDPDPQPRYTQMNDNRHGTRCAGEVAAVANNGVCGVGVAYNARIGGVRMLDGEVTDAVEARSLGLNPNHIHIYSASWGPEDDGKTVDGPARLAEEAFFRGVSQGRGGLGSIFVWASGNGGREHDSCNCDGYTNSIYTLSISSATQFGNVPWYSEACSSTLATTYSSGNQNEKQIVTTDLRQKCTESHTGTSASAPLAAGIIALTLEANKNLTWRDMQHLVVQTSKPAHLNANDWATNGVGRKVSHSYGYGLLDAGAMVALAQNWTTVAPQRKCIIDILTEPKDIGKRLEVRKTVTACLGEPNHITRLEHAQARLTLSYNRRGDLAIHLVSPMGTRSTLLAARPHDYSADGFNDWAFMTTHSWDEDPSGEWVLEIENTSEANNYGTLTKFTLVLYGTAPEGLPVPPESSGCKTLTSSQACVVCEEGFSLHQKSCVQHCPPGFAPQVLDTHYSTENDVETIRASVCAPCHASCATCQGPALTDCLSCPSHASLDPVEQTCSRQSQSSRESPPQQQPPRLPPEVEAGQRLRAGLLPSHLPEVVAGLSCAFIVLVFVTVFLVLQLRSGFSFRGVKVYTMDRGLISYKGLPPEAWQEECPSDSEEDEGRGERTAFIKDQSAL

Molecule	Ki [1] [nM]	IC50 (DU-145 [2]) [nM]	IC50 (LNCaP [3]) [nM]	Ratio Ki (Homo sapiens)	Ki (Furin) [nM]	fold change (FC) [4]	Drug uptake [4]	Activity (DU-145 [5]) [%]	Activity (LNCaP [6]) [%]	Activity (DU-145 [7])
CC(=O)N[C@H](CC(C)C)C(=O)N[C@@H](CC(C)C)C(=O)N[C@@H](CC(C)C)C(=O)N[C@@H](CC(C)C)C(=O)N[C@@H](CCCNC(=N)N)C(=O)N[C@H](C(=O)N[C@@H](CCCCN)C(=O)N[C@@H](CCCNC(=N)N)C(=O)NCCc1ccc(C(=N)N)cc1)C(C)C	68	41000	67000	10	700					
CC(=O)N[C@@H](CC(C)C)C(=O)N[C@@H](CC(C)C)C(=O)N[C@@H](CC(C)C)C(=O)N[C@@H](CC(C)C)C(=O)N[C@@H](CCCNC(=N)N)C(=O)N[C@H](C(=O)N[C@@H](CCCCN)C(=O)N[C@@H](CCCNC(=N)N)C(=O)N[C@@H](Cc1ccc(N)cc1)C(N)=O)C(C)C (Ac-LLLLRVKR[Phe(4-NH2)]-NH2)	32	139000	170000	4	130					
CC(=O)N[C@@H](CC(C)C)C(=O)N[C@@H](CC(C)C)C(=O)N[C@@H](CC(C)C)C(=O)N[C@@H](CC(C)C)C(=O)N[C@@H](CCCNC(=N)N)C(=O)N[C@H](C(=O)N[C@@H](CCCCN)C(=O)N[C@@H](CCCNC(=N)N)C(=O)N[C@@H](Cc1ccc(NC(=N)N)cc1)C(N)=O)C(C)C (Ac-LLLLRVKR[Phe(4-guanidino)]-NH2)	11	83000	92000	13	140					
CC(C)C[C@H](NC(=O)CCN)C(=O)N[C@@H](CC(C)C)C(=O)N[C@@H](CC(C)C)C(=O)N[C@@H](CC(C)C)C(=O)N[C@@H](CCCNC(=N)N)C(=O)N[C@H](C(=O)N[C@@H](CCCCN)C(=O)N[C@@H](CCCNC(=N)N)C(=O)NCCc1c[nH]c2ccccc12)C(C)C (H-[βAla]LLLLRVKR-Tryptamide)						3.5				
CC(C)C[C@H](NC(=O)CCN)C(=O)N[C@@H](CC(C)C)C(=O)N[C@@H](CC(C)C)C(=O)N[C@@H](CC(C)C)C(=O)N[C@@H](CCCNC(=N)N)C(=O)N[C@H](C(=O)N[C@@H](CCCCN)C(=O)N[C@@H](CCCNC(=N)N)C(=O)N[C@@H](CCCCN)C(N)=O)C(C)C (H-[βAla]LLLLRVKRK-NH2)							Active			
CC(C)C[C@H](NC(=O)CCN)C(=O)N[C@@H](CC(C)C)C(=O)N[C@@H](CC(C)C)C(=O)N[C@@H](CC(C)C)C(=O)N[C@@H](CCCNC(=N)N)C(=O)N[C@H](C(=O)N[C@@H](CCCCN)C(=O)N[C@@H](CCCNC(=N)N)C(=O)N[C@@H](CCCNC(=N)N)C(N)=O)C(C)C (H-[βAla]LLLLRVKRR-NH2)							Active			
CC(C)C[C@H](NC(=O)CCN)C(=O)N[C@@H](CC(C)C)C(=O)N[C@@H](CC(C)C)C(=O)N[C@@H](CC(C)C)C(=O)N[C@@H](CCCNC(=N)N)C(=O)N[C@H](C(=O)N[C@@H](CCCCN)C(=O)N[C@@H](CCCNC(=N)N)C(=O)N[C@@H](Cc1c[nH]c2ccccc12)C(N)=O)C(C)C (H-[βAla]LLLLRVKRW-NH2)						2				
Ac-LLLLRVKR-NH2				20						
Ac-LLLLRVKRA-NH2	37	160000		6	210					
Ac-LLLLRVKRD-NH2	30	230000		2	74					
Ac-LLLLRVKRE-NH2	58			4	260			<50		
Ac-LLLLRVKRF-NH2	20	70000	170000	4	74					
Ac-LLLLRVKRG-NH2	44			11	500			<50		
Ac-LLLLRVKRH-NH2	33			4	140			<50		
Ac-LLLLRVKRI-NH2	64	72000		5	290				<50	
Ac-LLLLRVKRK-NH2	150	130000		17	2600					Non-Toxic
Ac-LLLLRVKRL-NH2	170	90000		6	990					
Ac-LLLLRVKRM-NH2	32	130000		5	170					
Ac-LLLLRVKRN-NH2	28			5	130			<50		
Ac-LLLLRVKRP-NH2	250	210000		4	990					
Ac-LLLLRVKRQ-NH2	43	210000		5	190					
Ac-LLLLRVKRS-NH2	64	240000		5	330					
Ac-LLLLRVKRT-NH2	22	170000		5	100					
Ac-LLLLRVKRV-NH2	38	170000		5	200					
Ac-LLLLRVKRY-NH2	29	100000		2	64					

Source: ChEMBL document CHEMBL4229560, “Increasing C-Terminal Hydrophobicity Improves the Cell Permeability and Antiproliferative Activity of PACE4 Inhibitors against Prostate Cancer Cell Lines” (J Med Chem, 2018)
